Calls of active or inactive are those of the source. No cut-off for these calls is given here.
Experiments:
[1] = Apparent clearance in Sprague-Dawley rat plasma at 25 mg/kg, iv by HPLC analysis; type: ADME, organism-based; details: read-out: CL(app)
Method in brief: (§1)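 Male Sprague–Dawley rats were given a single intravenous dose of 25 mg/kg. Drug levels were followed by microdialysis of blood and brain, alongside plasma. AUC0–t, AUC0–∞, MRT and CLz were derived from the concentration–time curves, n=6, reported as mean ± SD.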

[2] = system: Mus musculus; experiment: Cognition enhancement in aluminium trichloride-induced amnesia mouse model assessed as total swimming time at 0.5 mg/kg administered via gastric gavage for 30 days by SMG-2 programmable water maze test (reference value: 115 +/- 19 secs); type: functional
[3] = species on record: Danio rerio; experiment: Cognition enhancement in aluminium chloride-induced Alzheimer's disease zebra fish model assessed as Dyskinesia recovery rate at 5 uM treated from 3 dpf to 5 dpf relative to control; type: functional
Method in brief: (§2)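 Zebrafish larvae were exposed to 150 µM AlCl₃ from 3 to 5 dpf and co-treated with compound at 1, 5 or 25 µM over the same window, 30 fish per group. DRR and RE values were calculated from the average swimming speed of treated fish.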

[4] = Ratio of drug level in Sprague-Dawley rat brain to plasma at 25 mg/kg, iv by HPLC analysis; type: ADME, organism-based; details: read-out: BPR
Method in brief: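 Male Sprague–Dawley rats received 25 mg/kg intravenously, with blood and brain sampled by microdialysis. The brain/plasma exposure ratio was calculated from AUC0–∞ measured in brain and plasma dialysates.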

[5] = system: MCF7; experiment: Cytotoxicity against human MCF7 cells assessed as reduction in cell viability incubated for 24 hrs by MTT assay; type: cell-based; details: MCF7, 24 h
[6] = Stability of the compound in simulated gastric fluid measured up to 60 mins by HPLC analysis; type: ADME; details: simulated gi fluid, 1 h
Method in brief: (§3)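 The compound was incubated separately in human plasma, human liver microsomes, simulated gastric fluid and simulated intestinal fluid. Remaining compound was quantified by HPLC at 5, 15, 30, 45 and 60 min.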

[7] = system: A549; experiment: Cytotoxicity against human A549 cells assessed as reduction in cell viability incubated for 24 hrs by MTT assay; type: cell-based; details: A549, 24 h
[8] = species on record: Danio rerio; experiment: Cognition enhancement in aluminium chloride-induced Alzheimer's disease zebra fish model assessed as Dyskinesia recovery rate treated from 3 dpf to 5 dpf; type: functional, organism-based; method in brief: as §2
[9] = target: Voltage-gated inwardly rectifying potassium channel KCNH2 (Homo sapiens, UniProt Q12809); experiment: Inhibition of human ERG expressed in CHO cells incubated for 1 min at -80 mV holding potential by manual patch clamp assay; type: cell-based
[10] = Stability of compound in human liver microsomes measured up to 60 mins by HPLC analysis; type: ADME, Microsome; details: 1 h; method in brief: as §3
[11] = species on record: Danio rerio; experiment: Cognition enhancement in aluminium chloride-induced Alzheimer's disease zebra fish model assessed as Response efficiency at 1 uM treated from 3 dpf to 5 dpf relative to control; type: functional; method in brief: as §2
[12] = system: Mus musculus; experiment: Cognition enhancement in scopolamine-induced amnesia mouse model assessed as total swimming distance at 25 mg/kg, iv administered once daily for 18 days measured after 50 mins at 5th day of training session by Morris water maze test (reference value: 785+/-351 cm); type: functional
[13] = system: Mus musculus; experiment: Cognition enhancement in aluminium trichloride-induced amnesia mouse model assessed as total swimming time at 8 mg/kg administered via gastric gavage for 30 days by SMG-2 programmable water maze test (reference value: 115 +/- 19 secs); type: functional
[14] = species on record: Danio rerio; experiment: Cognition enhancement in aluminium chloride-induced Alzheimer's disease zebra fish model assessed as Response efficiency at 5 uM treated from 3 dpf to 5 dpf relative to control; type: functional; method in brief: as §2
[15] = AUC (0 to infinity) in Sprague-Dawley rat blood dialysis at 25 mg/kg, iv by HPLC analysis; type: ADME, organism-based; design: dose 25 mg/kg, route intravenous, time infinity; details: blood dialysate; method in brief: as §1
[16] = MRT in Sprague-Dawley rat brain at 25 mg/kg, iv by HPLC analysis; type: ADME, organism-based; method in brief: as §1
[17] = AUC (0 to infinity) in Sprague-Dawley rat plasma at 25 mg/kg, iv by HPLC analysis; type: ADME, organism-based; design: dose 25 mg/kg, time infinity, route intravenous; method in brief: as §1
[18] = species on record: Danio rerio; experiment: Cognition enhancement in aluminium chloride-induced Alzheimer's disease zebra fish model assessed as Dyskinesia recovery rate at 25 uM treated from 3 dpf to 5 dpf relative to control; type: functional; method in brief: as §2
[19] = Metal chelating activity assessed as compound-Cu2+ complex formation by measuring decrease in absorption with spectral shift to red end at 25 uM incubated for 5 mins in presence of 25 uM CuCl2 by UV-visible spectrophotometry
[20] = system: Mus musculus; experiment: Cognition enhancement in scopolamine-induced amnesia mouse model assessed as escape latency at 25 mg/kg, iv administered once daily for 18 days measured after 50 mins at 5th day of training session by Morris water maze test (reference value: 63.2+/-21.1 secs); type: functional
[21] = Metal chelating activity assessed as compound-Fe2+ complex formation at 25 uM incubated for 5 mins in presence of 25 uM FeSO4 by UV-visible spectrophotometry
[22] = species on record: Danio rerio; experiment: Cognition enhancement in aluminium chloride-induced Alzheimer's disease zebra fish model assessed as Dyskinesia recovery rate at 1 uM treated from 3 dpf to 5 dpf relative to control; type: functional; method in brief: as §2
[23] = Stability of the compound in simulated intestinal fluid measured up to 60 mins by HPLC analysis; type: ADME; details: simulated gi fluid, 1 h; method in brief: as §3
[24] = AUC (0 to t) in Sprague-Dawley rat plasma at 25 mg/kg, iv by HPLC analysis; type: ADME, organism-based; method in brief: as §1
[25] = system: N2a; experiment: Cytotoxicity against mouse Neuro2a cells assessed as reduction in cell viability incubated for 24 hrs by MTT assay; type: cell-based
[26] = system: Mus musculus; experiment: Cognition enhancement in aluminium trichloride-induced amnesia mouse model assessed as error times at 0.5 mg/kg administered via gastric gavage for 30 days by SMG-2 programmable water maze test (reference value: 20.7 +/- 4.8 secs); type: functional
[27] = target: Amyloid-beta precursor protein (Homo sapiens) (UniProt P05067); experiment: Inhibition of HFIP-pretreated amyloid beta (1 to 42) (unknown origin) self-aggregation at 20 uM after 24 hrs by thioflavin-T fluorescence assay relative to control
[28] = system: Mus musculus; experiment: Cognition enhancement in aluminium trichloride-induced amnesia mouse model assessed as error times at 8 mg/kg administered via gastric gavage for 30 days by SMG-2 programmable water maze test (reference value: 20.7 +/- 4.8 secs); type: functional
[29] = target: Amyloid-beta precursor protein (Homo sapiens) (UniProt P05067); experiment: Inhibition of HFIP-pretreated amyloid beta (1 to 42) (unknown origin) self-aggregation at 20 uM after 72 hrs by uranyl acetate staining based transmission electron microscopy
Method in brief: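 Aβ1-42 was incubated alone or with compound for 72 h at 37 °C. Fibril formation was then examined by transmission electron microscopy, with curcumin as positive control.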

[30] = species on record: Danio rerio; experiment: Cognition enhancement in aluminium chloride-induced Alzheimer's disease zebra fish model assessed as Response efficiency at 25 uM treated from 3 dpf to 5 dpf relative to control; type: functional; method in brief: as §2
[31] = system: Mus musculus; experiment: Cognition enhancement in aluminium trichloride-induced amnesia mouse model assessed as error times at 2 mg/kg administered via gastric gavage for 30 days by SMG-2 programmable water maze test (reference value: 20.7 +/- 4.8 secs); type: functional
[32] = Apparent clearance in Sprague-Dawley rat blood dialysis at 25 mg/kg, iv by HPLC analysis; type: ADME, organism-based; details: blood dialysate, read-out: CL(app); method in brief: as §1
[33] = MRT in Sprague-Dawley rat blood dialysis at 25 mg/kg, iv by HPLC analysis; type: ADME, organism-based; details: blood dialysate; method in brief: as §1
[34] = target: Amyloid-beta precursor protein (Homo sapiens) (UniProt P05067); experiment: Inhibition of HFIP-pretreated amyloid beta (1 to 42) (unknown origin) self-aggregation at 20 uM after 48 hrs by thioflavin-T fluorescence assay
[35] = Stability of compound in human plasma measured up to 60 mins by HPLC analysis; type: ADME, cell-free; details: 1 h; method in brief: as §3
[36] = MRT in Sprague-Dawley rat plasma at 25 mg/kg, iv by HPLC analysis; type: ADME, organism-based; method in brief: as §1
[37] = AUC (0 to t) in Sprague-Dawley rat blood dialysis at 25 mg/kg, iv by HPLC analysis; type: ADME, organism-based; details: blood dialysate; method in brief: as §1
[38] = target: Amyloid-beta precursor protein (Homo sapiens) (UniProt P05067); experiment: Inhibition of HFIP-pretreated amyloid beta (1 to 42) (unknown origin) self- aggregation at 20 uM after 72 hrs by thioflavin-T fluorescence assay relative to control
[39] = AUC (0 to t) in Sprague-Dawley rat brain at 25 mg/kg, iv by HPLC analysis; type: ADME, organism-based; method in brief: as §1
[40] = AUC (0 to infinity) in Sprague-Dawley rat brain at 25 mg/kg, iv by HPLC analysis; type: ADME, organism-based; design: dose 25 mg/kg, route intravenous, time infinity; method in brief: as §1
[41] = target: hERG (KCNH2) (Homo sapiens, UniProt Q12809); experiment: Inhibition of human ERG expressed in CHO cells at 0.1 uM incubated for 1 min at -80 mV holding potential by manual patch clamp assay relative to control; type: cell-based; details: CHO cells expressing human ERG
[42] = Metal chelating activity assessed as compound-Zn2+ complex formation at 25 uM incubated for 5 mins in presence of 25 uM ZnCl2 by UV-visible spectrophotometry

Amyloid-beta precursor protein (Homo sapiens), sequence (P05067 whole entry): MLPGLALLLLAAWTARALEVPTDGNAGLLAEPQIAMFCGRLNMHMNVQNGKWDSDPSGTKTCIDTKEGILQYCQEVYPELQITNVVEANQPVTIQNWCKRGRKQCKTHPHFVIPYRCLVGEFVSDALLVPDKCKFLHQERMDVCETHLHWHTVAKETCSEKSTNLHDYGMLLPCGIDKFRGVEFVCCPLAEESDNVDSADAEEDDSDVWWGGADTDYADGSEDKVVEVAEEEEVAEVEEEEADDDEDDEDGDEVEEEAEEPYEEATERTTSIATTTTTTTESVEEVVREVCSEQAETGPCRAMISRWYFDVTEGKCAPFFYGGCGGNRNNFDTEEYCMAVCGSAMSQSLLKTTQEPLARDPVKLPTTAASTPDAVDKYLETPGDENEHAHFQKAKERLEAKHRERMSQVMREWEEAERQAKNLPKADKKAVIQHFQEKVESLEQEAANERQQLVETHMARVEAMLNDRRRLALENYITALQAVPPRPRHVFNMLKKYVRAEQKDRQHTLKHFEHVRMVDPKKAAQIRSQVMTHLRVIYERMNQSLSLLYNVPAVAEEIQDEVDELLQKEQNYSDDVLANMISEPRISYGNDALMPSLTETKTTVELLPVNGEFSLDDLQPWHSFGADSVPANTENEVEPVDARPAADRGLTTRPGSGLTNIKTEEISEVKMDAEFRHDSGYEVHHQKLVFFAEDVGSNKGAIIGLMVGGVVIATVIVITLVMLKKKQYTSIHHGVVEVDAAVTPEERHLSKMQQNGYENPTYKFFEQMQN
hERG (KCNH2), sequence (Q12809 whole entry): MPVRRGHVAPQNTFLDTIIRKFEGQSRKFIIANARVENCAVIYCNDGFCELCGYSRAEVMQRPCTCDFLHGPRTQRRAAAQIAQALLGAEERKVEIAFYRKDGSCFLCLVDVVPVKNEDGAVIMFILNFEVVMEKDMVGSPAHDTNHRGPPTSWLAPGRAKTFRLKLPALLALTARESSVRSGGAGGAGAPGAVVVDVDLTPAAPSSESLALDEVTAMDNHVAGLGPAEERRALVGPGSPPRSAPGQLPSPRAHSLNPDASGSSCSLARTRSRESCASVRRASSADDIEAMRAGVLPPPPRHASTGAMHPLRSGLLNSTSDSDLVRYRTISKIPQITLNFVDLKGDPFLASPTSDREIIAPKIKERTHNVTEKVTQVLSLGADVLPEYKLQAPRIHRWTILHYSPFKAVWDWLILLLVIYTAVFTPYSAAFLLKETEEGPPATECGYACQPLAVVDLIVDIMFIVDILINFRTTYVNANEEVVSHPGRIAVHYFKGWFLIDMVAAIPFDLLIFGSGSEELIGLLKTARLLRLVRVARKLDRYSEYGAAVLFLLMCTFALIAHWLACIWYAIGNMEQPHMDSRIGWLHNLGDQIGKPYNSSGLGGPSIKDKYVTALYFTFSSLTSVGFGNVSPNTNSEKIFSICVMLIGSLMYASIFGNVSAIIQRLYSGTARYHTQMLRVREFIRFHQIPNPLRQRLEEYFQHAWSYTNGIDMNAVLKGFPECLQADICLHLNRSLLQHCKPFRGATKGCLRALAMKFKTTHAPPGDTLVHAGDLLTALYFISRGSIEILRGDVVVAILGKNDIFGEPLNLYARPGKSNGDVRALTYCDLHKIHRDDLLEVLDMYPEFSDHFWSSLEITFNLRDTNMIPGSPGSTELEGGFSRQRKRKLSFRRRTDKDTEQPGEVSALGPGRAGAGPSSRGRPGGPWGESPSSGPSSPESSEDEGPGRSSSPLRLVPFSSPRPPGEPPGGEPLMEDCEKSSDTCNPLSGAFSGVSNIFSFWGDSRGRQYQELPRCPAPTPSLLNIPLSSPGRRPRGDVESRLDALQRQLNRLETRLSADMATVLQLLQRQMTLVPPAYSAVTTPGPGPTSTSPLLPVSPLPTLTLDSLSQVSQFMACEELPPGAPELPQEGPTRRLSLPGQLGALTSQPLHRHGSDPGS
Voltage-gated inwardly rectifying potassium channel KCNH2, sequence (Q12809 whole entry): as above

In the case of `CCN(C)C(=O)Oc1cc(C(C)N(C)C)cc2cccnc12` (stereo unspecified), the clearance [1] is reported as 62 mL/min/kg, the Time [2] is reported as 73 s and the Activity [3] is reported as 99.3%. For the same molecule, the Kp [4] was 0.524, the IC50 [5] was > 20 µM and the Stability [6] was “Stable”. The IC50 [7] was > 20 µM, the Activity [8] was “Dose-dependent effect” and the IC50 [9] was > 30 µM. For the same molecule, the Stability [10] was “Stable”, the Activity [11] was 112.4% and the Activity [12] was 520 cm. It also gave a Time [13] of 79 s, an Activity [14] of 161.4% and an AUC(0-inf) [15] of 2450 ng·h/mL. The MRT [16] was 0.947 h, the AUC(0-inf) [17] was 7460 ng·h/mL and the Activity [18] was 121%. The Activity [19] was “inactive”, the Time [20] was 43.8 s and the Activity [21] was “inactive”. For the same molecule, the Activity [22] was 70.8%, the Stability [23] was “Stable” and the AUC(0-t) [24] was 7410 ng·h/mL. The IC50 [25] was > 20 µM, the Time [26] was 15.1 s and the inhibition [27] was 31.3%. For the same molecule, the Time [28] was 16.8 s, the inhibition [29] was “Active” and the Activity [30] was 70.2%. The Time [31] was 18.1 s, the clearance [32] was 190 mL/min/kg and the MRT [33] was 1.16 h. The inhibition [34] was 55.9%, the Stability [35] was “Stable” and the MRT [36] was 1.53 h. It also gave an AUC(0-t) [37] of 2430 ng·h/mL, an inhibition [38] of 66.1% and an AUC(0-t) [39] of 1260 ng·h/mL. The AUC(0-inf) [40] was 1270 ng·h/mL.
Work on `COc1cc(N)c(Cl)cc1C(=O)N[C@H]1CCN(CCCOc2ccc(F)cc2)C[C@H]1OC` [REL-CISAPRIDE] yielded an inhibition at 1 min, 0.1 µM [41] of 89%.
For `CC(c1cc(O)c2ncccc2c1)N(C)C` (stereo unspecified), the Activity [19] was “Active”, the Activity [21] was “Active” and the Activity [42] was “Active”. The inhibition [29] was “Active” and the inhibition [34] was 44%.

Source: ChEMBL document CHEMBL4393722, “Development of the "hidden" multifunctional agents for Alzheimer's disease” (Eur J Med Chem, 2019)
